The record followed here is PMC11097374 (ACS Omega, 2024).

One may read the IC50 as the concentration that gives 50% inhibition.

For data set [1], the system named is MDA-MB 231 cells. Nature of the data set: MTT assay against human breast cancer cell line MDA-MB 231. In kind it is cell-based. In a few lines:
(§1)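 Cytotoxicity by MTT, run side by side on MCF-7 and MDA-MB231 breast cancer cells and Wi-38 normal human fibroblasts, with doxorubicin as reference. IC50 was determined for each line, and IC100 also on Wi-38. Selectivity indices express selectivity toward each breast cancer line over the normal Wi-38 cells.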
In general terms: Tetrazolium dyes change colour on reduction, which living cells bring about.

The subject of data set [2] is calf thymus DNA (ctDNA). The experiment in a line: DNA damage by terbium. In kind it is biochemical. As to conditions: 24 h incubation, Tb fluorescence 545 nm.
Data set [3] has as its system MCF-7 cells. Nature of the data set: MTT assay against human breast cancer cell line MCF-7. In kind it is cell-based. In outline:
as §1

Data set [4] has as its system MCF-7 cells. Nature of the data set: Annexin V-FITC/PI double staining apoptosis assay. It counts as cell-based, human. As to conditions: MCF-7, 24 h treatment with IC50.
The subject of data set [5] is Wi-38 normal human lung fibroblast cells. Nature of the data set: MTT assay against normal human cell line. It counts as cell-based. In outline:
as §1

Data set [6] deals with MCF-7 cells. Nature of the data set: MCF-7 cell cycle analysis by flow cytometry. Particulars: MCF-7, 24 h treatment with IC50. It counts as cell-based, human. (Flow cytometry measures light scatter and fluorescence of single cells or particles in a stream.)

Consider `CC(=O)Nc1c(N)nc(SCC(=O)NN)[nH]c1=O` [Compound 5, N-(4-amino-2-((2-hydrazinyl-2-oxoethyl)thio)-6-oxo-1,6-dihydropyrimidin-5-yl)acetamide], for which the IC50 in data set [1] (Homo sapiens, MDA-MB-231, 72 h, read-out: MDA-MB 231 IC50) is 826 ± 46 nM. The “MDA-MB 231 SI (selectivity index)” value in data set [1] (over Wi-38 normal cells) is reported as 0.969. Also, in data set [2], the “LOD (minimum concentration inducing detectable DNA damage)” value amounted to 10.64 nM and the LOQ is on record as 35.48 nM. Further, the IC50 in data set [3] (Homo sapiens, MCF7, 72 h, read-out: MCF-7 IC50) worked out at 50 ± 8 nM. Besides, the “cytotoxicity compared to doxorubicin” value in data set [3] (MTT, cell line not given, fits MCF-7 IC50 values) is listed as “surpassed doxorubicin”. Besides, in data set [3] (over Wi-38 normal cells), the “MCF-7 SI (selectivity index)” value turned out to be 16.02. In data set [4], this compound displayed an early apoptosis of 29.11% and a late apoptosis of 17.64%. Besides, the “total cell death (apoptosis induction)” value in data set [4] (control 0.73%) came out at 46.75%. This compound also gave a necrotic cells in data set [4] (control 1.34%) of 5.39%. Moreover, the IC50 in data set [5] (Homo sapiens, WI-38, 72 h, read-out: Wi-38 IC50) worked out at 801 ± 31 nM. For the same compound, in data set [5] (MTT, 72 h, SI calls it EC100, dose at 100% cell viability, mean ± SEM), the “Wi-38 IC100” value was determined as 0.240 ± 0.003 µM. Further, the “cell cycle distribution compared to untreated cells” value in data set [6] is on record as “increased DNA content during S”.
